{"source": "ChEMBL document CHEMBL1121487", "about": "“Fluorinated pyrimidine nucleosides. 4. Synthesis and antitumor testing of a series of 2',5'-dideoxy- and 2',3',5'-trideoxynucleosides of 5-fluorouracil” (1980)", "key": {"[1]": {"test": "Antitumor activity against sarcoma 180J infected mice was evaluated as ratio of number of survivors to the number of tested animals at dose 100 mg/kg, ip; 7/8", "type": "functional", "how_it_was_run": "(§1)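 Mice bearing sarcoma 180J were dosed intraperitoneally eight times (mg/kg per dose, ×8). Read-outs were percent reduction in tumor growth and the number of mice surviving out of the number tested at each dose level. Mouse deaths were taken as toxicity.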"}, "Sarcoma-180 [2]": {"tested_on": "Sarcoma-180", "test": "Percent reduction against sarcoma 180J tumor growth in mice when administered intraperitoneally at dose 100 mg/kg", "type": "functional, Mus musculus", "conditions": "route intraperitoneal", "how_it_was_run": "(§2)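 Sarcoma 180J tumor model in mice, with eight intraperitoneal doses per schedule (mg/kg ip × 8). Read-out is percent reduction in tumor growth. Toxicity was tracked as the number of surviving mice out of the number tested, with group sizes of 8 to 24 mice.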"}, "Sarcoma-180 [3]": {"tested_on": "Sarcoma-180", "test": "Percent reduction against sarcoma 180J tumor growth in mice when administered intraperitoneally at dose 200 mg/kg", "type": "functional, Mus musculus", "conditions": "route intraperitoneal", "how_it_was_run": "as §2"}, "[4]": {"test": "Antitumor activity against sarcoma 180J infected mice was evaluated as ratio of number of survivors to the number of tested animals at dose 200 mg/kg, ip; 12/16", "type": "functional", "how_it_was_run": "as §1"}, "[5]": {"test": "Antitumor activity against sarcoma 180J infected mice was evaluated as ratio of number of survivors to the number of 8 tested animals at dose 200 mg/kg, ip; 8/8", "type": "functional", "how_it_was_run": "as §1"}, "[6]": {"test": "Antitumor activity against sarcoma 180J infected mice was evaluated as ratio of number of survivors to the number of tested animals at dose 200 mg/kg, ip; 8/8", "type": "functional", "how_it_was_run": "as §1"}, "[7]": {"test": "Antitumor activity against sarcoma 180J infected mice was evaluated as ratio of number of survivors to the number of tested animals at dose 200 mg/kg, ip; 15/16"}, "[8]": {"test": "Antitumor activity against sarcoma 180J infected mice was evaluated as ratio of number of survivors to the number of tested animals at dose 100 mg/kg, ip; 18/24", "type": "functional", "how_it_was_run": "as §1"}, "[9]": {"test": "Antitumor activity against sarcoma 180J infected mice was evaluated as ratio of number of survivors to the number of tested animals at dose 12.5 mg/kg, ip; 8/8", "type": "functional", "how_it_was_run": "as §1"}, "Sarcoma-180 [10]": {"tested_on": "Sarcoma-180", "test": "(§3) Percent reduction against sarcoma 180J tumor growth in mice when administered intraperitoneally at dose 25 mg/kg", "type": "functional, Mus musculus", "conditions": "route intraperitoneal", "how_it_was_run": "as §2"}, "Sarcoma-180 [11]": {"tested_on": "Sarcoma-180", "test": "Percent reduction against sarcoma 180J tumor growth in mice when administered intraperitoneally at dose 50 mg/kg", "type": "functional, Mus musculus", "conditions": "route intraperitoneal", "how_it_was_run": "as §2"}, "Sarcoma-180 [12]": {"tested_on": "Sarcoma-180", "test": "Percent reduction against sarcoma 180J tumor growth in mice when administered intraperitoneally at dose 12.5 mg/kg", "type": "functional, Mus musculus", "conditions": "route intraperitoneal", "how_it_was_run": "as §2"}, "[13]": {"test": "Antitumor activity against sarcoma 180J infected mice was evaluated as ratio of number of survivors to the number of tested animals at dose 25 mg/kg, ip; 16/16", "type": "functional", "how_it_was_run": "as §1"}, "[14]": {"test": "Antitumor activity against sarcoma 180J infected mice was evaluated as ratio of number of survivors to the number of tested animals at dose 200 mg/kg, ip; 11/16", "type": "functional", "how_it_was_run": "as §1"}, "[15]": {"test": "Antitumor activity against sarcoma 180J infected mice was evaluated as ratio of number of survivors to the number of tested animals at dose 50 mg/kg, ip; 16/16", "type": "functional", "how_it_was_run": "as §1"}, "[16]": {"test": "as §3", "type": "functional, Mus musculus", "conditions": "route intraperitoneal", "how_it_was_run": "as §1"}, "Sarcoma-180 [17]": {"tested_on": "Sarcoma-180", "test": "Percent reduction against sarcoma 180J tumor growth in mice when administered intraperitoneally at dose 40 mg/kg", "type": "functional, Mus musculus", "conditions": "route intraperitoneal", "how_it_was_run": "as §1"}, "[18]": {"test": "Antitumor activity against sarcoma 180J infected mice was evaluated as ratio of number of survivors to the number of tested animals at dose 40 mg/kg, ip; 17/24", "type": "functional", "how_it_was_run": "as §1"}, "[19]": {"test": "Antitumor activity against sarcoma 180J infected mice was evaluated as ratio of number of survivors to the number of tested animals at dose 25 mg/kg, ip; 22/22", "type": "functional", "how_it_was_run": "as §1"}, "[20]": {"test": "Antitumor activity against sarcoma 180J infected mice was evaluated as ratio of number of survivors to the number of tested animals at dose 100 mg/kg, ip; 15/16", "type": "functional", "how_it_was_run": "as §1"}}, "data": [{"smiles": "CC1CC[C@H](n2cc(F)c(=O)[nH]c2=O)O1", "note": "(stereo partly drawn)", "values": [{"measurement": "Ratio", "setting": "[1]", "result": 7}, {"measurement": "Reduction", "setting": "Sarcoma-180 [2]", "result": 35, "unit": "%"}, {"measurement": "Reduction", "setting": "Sarcoma-180 [3]", "result": 81, "unit": "%"}, {"measurement": "Ratio", "setting": "[4]", "result": 12}]}, {"smiles": "C[C@H]1O[C@@H]2C[C@H]1Oc1ncc(F)c(=O)n12", "values": [{"measurement": "Ratio", "setting": "[5]", "result": 8}, {"measurement": "Reduction", "setting": "Sarcoma-180 [3]", "result": 28, "unit": "%"}]}, {"smiles": "C[C@H]1O[C@@H](n2cc(F)c(=O)[nH]c2=O)C[C@H]1O", "values": [{"measurement": "Reduction", "setting": "Sarcoma-180 [3]", "result": 6, "unit": "%"}, {"measurement": "Ratio", "setting": "[6]", "result": 8}]}, {"smiles": "C[C@H]1O[C@@H](n2cc(F)c(=O)[nH]c2=O)C[C@@H]1O", "values": [{"measurement": "Ratio", "setting": "[7]", "result": 15}, {"measurement": "Reduction", "setting": "Sarcoma-180 [3]", "result": 0, "unit": "%"}]}, {"smiles": "O=c1[nH]c(=O)n([C@H]2C[C@H](O)[C@@H](CO)O2)cc1F", "note": "[FLOXURIDINE]", "values": [{"measurement": "Ratio", "setting": "[8]", "result": 18}, {"measurement": "Ratio", "setting": "[9]", "result": 8}, {"measurement": "Reduction", "setting": "Sarcoma-180 [10]", "result": 61, "unit": "%"}, {"measurement": "Reduction", "setting": "Sarcoma-180 [11]", "result": 85, "unit": "%"}, {"measurement": "Reduction", "setting": "Sarcoma-180 [12]", "result": 26, "unit": "%"}, {"measurement": "Reduction", "setting": "Sarcoma-180 [2]", "result": 93, "unit": "%"}, {"measurement": "Ratio", "setting": "[13]", "result": 16}, {"measurement": "Ratio", "setting": "[14]", "result": 11}, {"measurement": "Ratio", "setting": "[15]", "result": 16}, {"measurement": "Reduction", "setting": "Sarcoma-180 [3]", "result": 93, "unit": "%"}]}, {"smiles": "O=c1[nH]cc(F)c(=O)[nH]1", "note": "[FLUOROURACIL]", "values": [{"measurement": "Reduction", "setting": "[16]", "result": 38, "unit": "%"}, {"measurement": "Reduction", "setting": "Sarcoma-180 [17]", "result": 87, "unit": "%"}, {"measurement": "Ratio", "setting": "[18]", "result": 17}, {"measurement": "Ratio", "setting": "[19]", "result": 22}]}, {"smiles": "O=c1[nH]c(=O)n(C2CCCO2)cc1F", "note": "(stereo not drawn) [TEGAFUR]", "values": [{"measurement": "Ratio", "setting": "[20]", "result": 15}, {"measurement": "Reduction", "setting": "Sarcoma-180 [2]", "result": 46, "unit": "%"}, {"measurement": "Reduction", "setting": "Sarcoma-180 [3]", "result": 81, "unit": "%"}, {"measurement": "Ratio", "setting": "[4]", "result": 12}]}]}
